Screening data as filed in PubChem.
Cav3 T inh = inhibitors of human Cav3.2 T-type calcium channel; O95180; Cav3.2-expressing cells, Fluo-4 calcium fluorescence FDSS; hits give low values; B-score at 10 µM; 100,000 compounds, 4% hits; AID 449739;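 active means single-dose well whose peak fluorescence ratio is a statistical outlier from its plate by either plate-standardised score or position-corrected B-score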
HIV Rev-RRE inh = inhibitors of HIV-1 Rev-RRE RNA interaction; inhibition, % at 8 µM; AID 704; 97,000 compounds, 0.79% hits; Rev peptide-RRE RNA binding, FRET; P05866;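 active means inhibition above the screen-wide mean plus 3 SD, cut at about 35% in these data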;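 further: 0% = median DMSO wells and 100% = median Neomycin B control wells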
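Assay system: labelled RRE RNA duplex and labelled Rev peptide / Medium: HEPES pH 7.5 salt buffer with EDTA / Reagent: labelled Rev peptide / Schedule: 5 + 15 min at 25 °C / Signal: FRET, excitation 480 nm, emission 540 nm donor and 671 nm acceptor / Benchmarks: DMSO and neomycin B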
PLK1 PBD inh = Plk1 (human) PBD binding inhibition. 97,000 compounds, 0.13% hits. inhibition, %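 (tested at about 20 µM)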. Plk1 PBD phosphopeptide binding, fluorescence polarization. P53350; in the data active means inhibition above about 34%, passing the limit was not always enough
Target sequence (P53350 whole entry, looked up): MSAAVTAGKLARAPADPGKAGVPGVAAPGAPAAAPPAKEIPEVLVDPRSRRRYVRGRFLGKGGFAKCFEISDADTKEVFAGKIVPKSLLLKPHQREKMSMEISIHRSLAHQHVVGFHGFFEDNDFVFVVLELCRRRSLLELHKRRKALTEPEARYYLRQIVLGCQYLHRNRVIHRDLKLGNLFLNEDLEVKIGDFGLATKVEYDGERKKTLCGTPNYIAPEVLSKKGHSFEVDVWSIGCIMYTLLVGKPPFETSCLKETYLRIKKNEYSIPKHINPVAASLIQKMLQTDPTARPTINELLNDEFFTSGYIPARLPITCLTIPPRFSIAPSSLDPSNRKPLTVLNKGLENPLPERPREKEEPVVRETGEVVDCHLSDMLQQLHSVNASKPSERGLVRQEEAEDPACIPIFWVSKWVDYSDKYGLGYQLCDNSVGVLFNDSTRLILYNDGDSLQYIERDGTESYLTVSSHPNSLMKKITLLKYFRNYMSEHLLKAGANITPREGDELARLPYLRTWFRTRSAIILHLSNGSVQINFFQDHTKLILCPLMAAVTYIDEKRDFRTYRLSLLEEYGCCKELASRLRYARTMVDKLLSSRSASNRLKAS
PLK1 kinase inh = PLK1 (human) kinase inhibition; P53350; recombinant PLK1 kinase, TR-FRET peptide phosphorylation; inhibition, % at 10 µM; 97,000 compounds, 0.53% hits;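 active means inhibition of 50% or more in the single-concentration screen; inactive means inhibition below 50%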;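 further: 0% = DMSO max control and 100% = H-89 dihydrochloride min control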
PTK2B oligo ant = Pyk2 (human) oligomerization antagonism; z-score (the deposit names both 25 µM and 10 µM); 99,000 compounds, 0.83% hits; Q293 cells, Pyk2 FERM NanoBiT luminescence; hits give low values; Q14289; AID 1347419;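 active means Z-score of -3 or lower, scaled per plate to the spread of control and sample wells; inactive means z-score above -3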;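 further: negative z-score means lost luminescence so less FERM oligomerization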
FAK blocker = FAK (human) kinase inhibition. Q05397. biochemical FAK kinase activity assay. inhibition, %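 (tested at 7 µM)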. 97,000 compounds, 0.84% hits. AID 727; in the data active means inhibition above about 19%;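 further: 0% = DMSO and 100% = reference compound high control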
Active calls of the source: *; nt = no result given; [ ] = remark or other dose. Shown are actives, neighbours in structure and some others; about 5.8% of the full set was active somewhere.

SMILES	Cav3 T inh	HIV Rev-RRE inh	PLK1 PBD inh	PLK1 kinase inh	PTK2B oligo ant	FAK blocker
Cc1sc(NC(=O)c2ccco2)c(C(c2cccnc2)N2CCC(C)CC2)c1C (stereo unspecified)	-1.5	0	10	-15	-4.3*	1
O=C1N2c3ccccc3CCc3cccc(c32)C1(O)C(F)(F)F (stereo unspecified)	-5.6*	9	11	-10	0.16	2
COc1ccccc1CNC(=O)C1CCN(Cc2nc(-c3cccc(Cl)c3)oc2C)CC1	-5.8*	6	1	9	3.7	0
Cc1ccc(C(=O)NNC(=S)NC(=O)COc2ccccc2)cc1	-5.2*	3	2	-8	0.61	0
CCN(c1cccc(C)c1)S(=O)(=O)c1ccc2c3c(cccc13)C(=O)N2	-2.4	12	9	-9	-3.1*	6
O=C(CN1CCN(c2ccccn2)CC1)Nc1ccc(Cl)c(C(F)(F)F)c1	-0.27	18	-1	-13	0.88	0
COc1cccc(C(=O)N(Cc2nc(-c3cccc(C)c3)no2)C(C)C)c1OC	-5.8*	6	-9	-13	-2	0
Cc1ccc(C(CC(=O)NCc2ccco2)c2ccc(OC(C)C)cc2)cc1 (stereo unspecified)	-5.1*	6	-21	-9	-3	9
CCN(CC)S(=O)(=O)c1ccc(N=Nc2c(C)[nH]n(C(N)=S)c2=O)cc1	0.28	-4	-15	-10	-1.1	-3
Cc1ccc(-c2cc(C(=O)Nc3nn[nH]n3)c3ccccc3n2)cc1	0.0027	7	-1	-3	0.37	3
Nc1ccc(Cl)cc1/C(=N/O)c1ccccc1	-1.1	nt	nt	nt	-0.3	nt
O=C(c1cc2ccccc2[nH]1)N1CCOCC1	nt	nt	nt	nt	-0.09	nt
Cn1c(=O)[nH]c(=O)c2c1nc(N1CCCC1)n2CCCSc1nc2ccccc2o1	-0.18	nt	nt	nt	-0.31	nt
O=C(Nc1nc2c(s1)CN(Cc1ccccc1)CC2)c1cccc(S(=O)(=O)N2CCc3ccccc32)c1	-2.6	122*[fluorescence artefact?]	13	-6	-1	-14
CCN(CC)c1nc(N)c2c(N)n(-c3ccccc3C)c(=S)c(C#N)c2c1C#N	0.3	-1	31	-13	-3.7*	-12
CCCCCCn1c(C(C)NC(=O)c2ccco2)nc2ccccc21 (stereo unspecified)	-10*	4	2	-11	-0.06	2
COc1ccccc1N1CCN(C(=O)c2ccc(C(C)(C)C)cc2)CC1	-5*	4	-3	-3	-1.9	1
CCc1ccc(NC(=O)CNS(=O)(=O)c2c(C)noc2C)cc1	nt	0	-44	-3	0.96	4
CCN(CC)c1nc(N)c2c(N)nc3c(c2c1C#N)CC(c1ccccc1)O3 (stereo unspecified)	-3.4	8	11	-13	-0.66	1
Cc1cccc(-c2noc(CN(C(=O)c3c(-c4ccccc4Cl)noc3C)C(C)C)n2)c1	-5*	3	0	-13	nt	2
O=C1Nc2ccccc2C1(c1ccccc1)c1ccccc1	-9.5*	13	-6	-9	-1.1	0
Cc1cc(SCC(=O)N2CCC(c3noc4ccc(F)cc34)CC2)nc2ccccc12	-5*	5	8	-14	-0.89	5
CC(=O)Nc1ccccc1Sc1ccccc1	0.034	4	0	-10	-0.42	1
CCC(C)Oc1ccccc1C1CC(=O)NC2=C1C(=O)CCC2 (stereo unspecified)	0.69	0	-6	-7	0.43	2
C(/C=C/C=C/Nc1ccccc1)=Nc1ccccc1	-5*	9	-86	-10	-0.38	-2
SMILES	Cav3 T inh	HIV Rev-RRE inh	PLK1 PBD inh	PLK1 kinase inh	PTK2B oligo ant	FAK blocker
CCCc1cc(=O)[nH]c(-n2[nH]c3c(c2=O)CCCC3)n1	nt	69*	26	-5	-0.04	-1
N#Cc1ccc(OCc2nnc(SCC(=O)N3CCCc4ccccc43)n2-c2ccccc2)cc1	-7.4*	6	-16	-9	0.12	1
CCCCCCOC(=O)C(C#N)c1nc2ccccc2nc1N1CCCCC1 (stereo unspecified)	-5.3*	18	7	-16	-0.45	-1
CCOC(=O)c1sc2nc(CC(=O)OC)nc(N3CCN(c4ccccn4)CC3)c2c1C	-2.9*	2	-19	-1	-1.9	-1
Cc1ccc(/C=N/NC(=O)CCCOc2ccc(Cl)cc2Cl)cc1[N+](=O)[O-]	-0.56	4	8	-6	0.35	5
Cc1ccccc1-c1nc(S(=O)(=O)c2ccc(Br)cc2)c(NCc2cccnc2)o1	-2.5*	-1	-8	7	-3.4*	3
Cc1nc(P(=O)(c2ccccc2)c2ccccc2)c(N2CCOCC2)o1	0.93	12	8	-7	0.01	-1
CCN(CC(=O)Nc1ccc2c(c1)OCO2)Cc1nc2ccccc2c(=O)[nH]1	0.68	nt	nt	nt	0.69	nt
COc1ccc(CCNC(=O)CCSc2nc(-c3ccco3)cc(C(F)(F)F)n2)cc1OC	-1.7	2	15	-3	-0.3	-4
CCOC(=O)C(NC(=O)c1ccc(Cl)cc1Cl)(Nc1ccc(C)cc1)C(F)(F)F (stereo unspecified)	nt	5	-8	-4	0.43	-3
O=[N+]([O-])c1ccc(C2CCCC/C2=N/OCc2ccccc2F)c([N+](=O)[O-])c1 (stereo unspecified)	-6.5*	14	-13	-10	-0.73	-4
CCc1ccc(NSc2ccccc2[N+](=O)[O-])cc1	-0.89	16	-27	5	-3*	5
CCSC1=C(C#N)C(c2ccccc2Cl)C(C(=O)c2cccs2)C(O)(C(F)(F)F)N1 (stereo unspecified)	-9.2*	11	12	-6	0.09	-1
O=C(Nc1ccc(Cl)c(Cl)c1)N(CCCN1CCOCC1)Cc1cccs1	-0.54	11	28	-8	nt	12
Cc1ccc(-c2noc(CN(C(=O)Cc3ccccc3)C(C)C)n2)cc1	-3.4	5	7	-6	-1	-1
CCOc1ccc(OCC)c(NC(=O)Nc2ccc3c(c2)N(C)C(=O)CS3)c1	0.52	6	26	-5	nt	0
Cc1ccccc1NC(=S)NCCC(c1ccccc1)c1ccccc1	-4.4*	-4	-24	-13	-0.47	4
O=C(C1CCCCC1)N(Cc1nc2sc3c(c2c(=O)[nH]1)CCCC3)Cc1cccs1	-1.2	2	-16	0	-1.2	-1
CCOC(=O)CSc1nnc(-c2c[nH]c3ccccc23)n1CC	0.48	0	-16	68*	nt	0
C=CCOc1ccc(Br)cc1/C=N/O	-3.9*	9	22	-5	-1.1	6
Cc1ccsc1C1NC(=O)c2c(sc3c2CCN(C)C3)N1 (stereo unspecified)	-0.096	100*[fluorescence artefact?]	-1	38	nt	-1
Cc1ccc(C)c(NC(=S)NNC(=O)c2csc3c2CCC(C)C3)c1 (stereo unspecified)	-5.4*	-2	10	-8	0.26	-1
CCOC(=O)NC(NC(=S)Nc1ccccc1[N+](=O)[O-])C(Cl)(Cl)Cl (stereo unspecified)	-1.4	4	6	2	0.91	1
